Data from ChEMBL document CHEMBL1157157, “N-Aroyl-3,5-bis(benzylidene)-4-piperidones: a novel class of antimycobacterial agents” (Bioorg Med Chem, 2008).
Values after ≈ are worked out from the molar mass of the structure shown. Active and inactive are the calls of the source. No cut-off for these calls is given here.

Columns and labels:
[1] = Lipophilicity, log P of the compound; assay type: physicochemical; settings: octanol/water
Procedure, shortened: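 log P calculated with ACD algorithm and database statistics; not measured experimentally.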

Mus musculus [2] = assay: Neurotoxicity in mouse at 300 mg/kg after 0.5 hrs; assay type: toxicity, organism-based; design: dose 300 mg/kg; settings: in vivo
Procedure, shortened: (§1)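 Mice dosed intraperitoneally at 30, 100 and 300 mg/kg; 1a and 1b given as hydrochloride salts. Observed 0.5 and 4 h after dosing. Value is number of animals showing neurological deficit over number dosed. Deaths also recorded.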

[3] = tested on: Mycobacterium tuberculosis; assay: Antimycobacterial activity against Mycobacterium tuberculosis H37Rv at 6.25 ug/ml by broth microdilution assay; assay type: functional
Procedure, shortened: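 Single-concentration screen at 6.25 µg/mL against M. tuberculosis H37Rv (ATCC 27294), broth microdilution in BACTEC 12B medium. Read-out is % growth inhibition versus controls. At least 90% inhibition counted as active.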

[4] = tested on: Mycobacterium tuberculosis; assay: Antimycobacterial activity against Mycobacterium tuberculosis H37Rv by broth microdilution assay; assay type: functional
Procedure, shortened: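 M. tuberculosis H37Rv (ATCC 27294) grown in BACTEC 12B medium, broth microdilution. MIC taken as the lowest concentration giving a 90% reduction in fluorescence relative to controls. Rifampin served as reference drug.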

Mus musculus [5] = assay: Neurotoxicity in mouse at 100 mg/kg after 0.5 hrs; assay type: toxicity, organism-based; design: dose 100 mg/kg; settings: in vivo; procedure, shortened: as §1
Mus musculus [6] = assay: Neurotoxicity in mouse at 300 mg/kg after 4 hrs; assay type: toxicity, organism-based; design: dose 300 mg/kg; settings: in vivo; procedure, shortened: as §1
Mus musculus [7] = assay: Neurotoxicity in mouse at 100 mg/kg after 4 hrs; assay type: toxicity, organism-based; design: dose 100 mg/kg; settings: in vivo; procedure, shortened: as §1
Rattus norvegicus [8] = assay: Neurotoxicity in rat at 30 mg/kg, po after 0.5 hrs; assay type: toxicity, organism-based; design: dose 30 mg/kg, route oral; settings: in vivo
Procedure, shortened: (§2)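 Rats dosed orally at 30 or 50 mg/kg and examined for neurotoxicity 0.25, 0.5, 1, 2 and 4 h after dosing. Four animals per group, with three rats at one 0.5 h time point.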

[9] = tested on: Mycobacterium tuberculosis; assay: Antimycobacterial activity against Mycobacterium tuberculosis H37Rv at 12.5 ug/ml by broth microdilution assay; assay type: functional
Procedure, shortened: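 Primary screen against M. tuberculosis H37Rv (ATCC 27294) at a single concentration of 12.5 µg/mL in BACTEC 12B medium by broth microdilution. Growth inhibition expressed as % relative to controls. Hydrochloride salt used where applicable.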

Liver [10] = assay: Stimulation of respiration in rat liver mitochondria assessed as effect on swelling at 5 uM; assay type: functional
Procedure, shortened: (§3)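 Rat liver mitochondria isolated by differential centrifugation (respiratory control ratio 5–7). Swelling of fresh mitochondria followed at 30 °C in 125 mM sucrose, 65 mM KCl, 10 mM Hepes, 5 mM potassium phosphate, 1 mM MgCl2, pH 7.2, with 5 mM succinate. Compounds tested at 5, 10 and 100 μM; DMSO solvent control.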

Liver [11] = assay: Stimulation of respiration in rat liver mitochondria assessed as effect on swelling at 10 uM; assay type: functional; procedure, shortened: as §3
Rattus norvegicus [12] = assay: Neurotoxicity in rat at 30 mg/kg, po after 0.25 hrs; assay type: toxicity, organism-based; design: dose 30 mg/kg, route oral; settings: in vivo; procedure, shortened: as §2
Liver [13] = assay: Stimulation of respiration in rat liver mitochondria assessed as effect on swelling at 100 uM; assay type: functional; procedure, shortened: as §3
Rattus norvegicus [14] = assay: Neurotoxicity in rat at 30 mg/kg, po after 2 hrs; assay type: toxicity, organism-based; design: dose 30 mg/kg, route oral; settings: in vivo; procedure, shortened: as §2
Rattus norvegicus [15] = assay: Neurotoxicity in rat at 30 mg/kg, po after 4 hrs; assay type: toxicity, organism-based; design: dose 30 mg/kg, route oral; settings: in vivo; procedure, shortened: as §2
Rattus norvegicus [16] = assay: Neurotoxicity in rat at 50 mg/kg, po after 1 hr; assay type: toxicity, organism-based; design: dose 50 mg/kg, route oral; settings: in vivo; procedure, shortened: as §2

Structure (SMILES) | logP ([1]; read-out: logP) | Activity (Mus musculus [2]) | inhibition at 6.25 µg/mL [3] [%] | MIC [4] [µg/mL] | Activity (Mus musculus [5]) | Activity (Mus musculus [6]) | Activity (Mus musculus [7]) | logP [1] | also measured
Cc1ccc(/C=C2\CN(C(=O)c3ccc(OCCN4CCOCC4)cc3)C/C(=C\c3ccc(C)cc3)C2=O)cc1.Cl | 6.3 | Non-toxic | 100 | 0.78 | Non-toxic | Non-toxic | Non-toxic | – | –
CN(C)CCOc1ccc(C(=O)N2C/C(=C\c3ccc([N+](=O)[O-])cc3)C(=O)/C(=C/c3ccc([N+](=O)[O-])cc3)C2)cc1.Cl | 5.5 | – | 27 | – | Non-toxic | – | Non-toxic | – | Activity (Rattus norvegicus [8]): Non-toxic
CCN(CC)CCOc1ccc(C(=O)N2C/C(=C\c3ccc([N+](=O)[O-])cc3)C(=O)/C(=C/c3ccc([N+](=O)[O-])cc3)C2)cc1.Cl | – | – | 34 | – | – | – | – | 6.5 | –
Cl.O=C1/C(=C/c2ccccc2)CNC/C1=C\c1ccccc1 | – | Non-toxic | – | 3.13 | Non-toxic | Non-toxic | Non-toxic | 5.7 | inhibition at 12.5 µg/mL [9]: 99%
Cl.O=C1/C(=C/c2ccccc2)CN(C(=O)c2ccc(OCCN3CCCCC3)cc2)C/C1=C\c1ccccc1 | – | – | 100 | 6.25 | – | – | – | 7.1 | –
CN(C)CCOc1ccc(C(=O)N2C/C(=C\c3ccccc3)C(=O)/C(=C/c3ccccc3)C2)cc1.Cl | – | Non-toxic | 98 | 1.56 | Non-toxic | Non-toxic | Non-toxic | 5.9 | Activity (Liver [10]): inactive; Activity (Liver [11]): inactive; Activity (Rattus norvegicus [12]): Non-toxic; Activity (Liver [13]): inactive
CCN(CC)CCOc1ccc(C(=O)O)cc1.Cl | 2.9 | Non-toxic | 12 | – | Non-toxic | Non-toxic | Non-toxic | – | –
CC[N+](C)(CC)CCOc1ccc(C(=O)N2C/C(=C\c3ccccc3)C(=O)/C(=C/c3ccccc3)C2)cc1.[I-] | 2.2 | Toxic | 0 | – | Toxic | Toxic | Toxic | – | –
Cc1ccc(/C=C2\CNC/C(=C\c3ccc(C)cc3)C2=O)cc1 | – | Non-toxic | 0 | – | Non-toxic | Non-toxic | Non-toxic | 6.6 | –
Cc1ccc(/C=C2\CN(C(=O)c3ccc(OCCN4CCCCC4)cc3)C/C(=C\c3ccc(C)cc3)C2=O)cc1.Cl | – | Non-toxic | 100 | 3.13 | – | Non-toxic | Non-toxic | 8 | –
Cl.O=C1/C(=C/c2ccc(Cl)cc2)CN(C(=O)c2ccc(OCCN3CCCCC3)cc2)C/C1=C\c1ccc(Cl)cc1 | – | – | 86 | – | – | – | – | 8.1 | –
Cc1ccc(/C=C2\CN(C(=O)c3ccc(OCCN(C)C)cc3)C/C(=C\c3ccc(C)cc3)C2=O)cc1.Cl | – | Non-toxic | 100 | 3.13 | – | Non-toxic | Non-toxic | 6.8 | –
CCN(CC)CCOc1ccc(C(=O)N2C/C(=C\c3ccc(C)cc3)C(=O)/C(=C/c3ccc(C)cc3)C2)cc1.Cl | – | Non-toxic | 100 | 3.13 | Non-toxic | Non-toxic | Non-toxic | 7.9 | –
CO[C@H]1/C=C/O[C@@]2(C)Oc3c(C)c(O)c4c(O)c(c(/C=N/N5CCN(C)CC5)c(O)c4c3C2=O)NC(=O)/C(C)=C\C=C\[C@H](C)[C@H](O)[C@@H](C)[C@@H](O)[C@@H](C)[C@H](OC(C)=O)[C@@H]1C [RIFAMPIN] | – | – | – | 0.07 (≈ 0.0851 µM) | – | – | – | – | –
O=C1/C(=C/c2ccc([N+](=O)[O-])cc2)CNC/C1=C\c1ccc([N+](=O)[O-])cc1 | – | Non-toxic | – | 0.2 (≈ 0.547 µM) | Non-toxic | Non-toxic | Non-toxic | 5.3 | Activity (Liver [10]): inactive; inhibition at 12.5 µg/mL [9]: 100%; Activity (Liver [11]): inactive; Activity (Liver [13]): inactive
CC[N+](C)(CC)CCOc1ccc(C(=O)N2C/C(=C\c3ccc(Cl)cc3)C(=O)/C(=C/c3ccc(Cl)cc3)C2)cc1.[I-] | 3.2 | Non-toxic | 23 | – | Non-toxic | Non-toxic | Non-toxic | – | –
Cl.O=C1/C(=C/c2ccc(Cl)cc2)CN(C(=O)c2ccc(OCCN3CCOCC3)cc2)C/C1=C\c1ccc(Cl)cc1 | 6.4 | Non-toxic | 0 | – | Non-toxic | Non-toxic | Non-toxic | – | Activity (Rattus norvegicus [14]): Non-toxic
CC[N+](C)(CC)CCOc1ccc(C(=O)N2C/C(=C\c3ccc([N+](=O)[O-])cc3)C(=O)/C(=C/c3ccc([N+](=O)[O-])cc3)C2)cc1.[I-] | 1.8 | Toxic | 0 | – | – | Toxic | – | – | Activity (Rattus norvegicus [15]): Non-toxic
CCN(CC)CCOc1ccc(C(=O)N2C/C(=C\c3ccccc3)C(=O)/C(=C/c3ccccc3)C2)cc1.Cl | – | – | 99 | – | – | Non-toxic | Non-toxic | 7 | Activity (Rattus norvegicus [16]): Non-toxic
CN(C)CCOc1ccc(C(=O)N2C/C(=C\c3ccc(Cl)cc3)C(=O)/C(=C/c3ccc(Cl)cc3)C2)cc1.Cl | – | Non-toxic | 100 | 1.56 | Non-toxic | Non-toxic | Non-toxic | 7 | –
CCN(CC)CCOc1ccc(C(=O)N2C/C(=C\c3ccc(Cl)cc3)C(=O)/C(=C/c3ccc(Cl)cc3)C2)cc1.Cl | – | Non-toxic | 37 | – | Non-toxic | Non-toxic | Non-toxic | 8 | –
Cl.O=C1/C(=C/c2ccc(Cl)cc2)CNC/C1=C\c1ccc(Cl)cc1 | – | Non-toxic | – | 6.25 | Non-toxic | Non-toxic | Non-toxic | 6.8 | inhibition at 12.5 µg/mL [9]: 99%
CC[N+](C)(CC)CCOc1ccc(C(=O)N2C/C(=C\c3ccc(C)cc3)C(=O)/C(=C/c3ccc(C)cc3)C2)cc1.[I-] | 3.1 | – | 81 | – | Non-toxic | Toxic | Non-toxic | – | –
O=C1/C(=C/c2ccccc2)CN(C(=O)c2ccccc2)C/C1=C\c1ccccc1 | 5.5 | – | 0 | – | – | – | – | – | –
Cl.O=C1/C(=C/c2ccc([N+](=O)[O-])cc2)CN(C(=O)c2ccc(OCCN3CCCCC3)cc2)C/C1=C\c1ccc([N+](=O)[O-])cc1 | – | – | 100 | 3.13 | – | – | Non-toxic | 6.6 | –
Cl.O=C1/C(=C/c2ccccc2)CN(C(=O)c2ccc(OCCN3CCOCC3)cc2)C/C1=C\c1ccccc1 | 5.4 | – | 100 | 6.25 | Non-toxic | Non-toxic | Non-toxic | – | –
COc1ccc(C(=O)N2C/C(=C\c3ccc(Cl)cc3)C(=O)/C(=C/c3ccc(Cl)cc3)C2)cc1 | 6 | Non-toxic | 47 | – | – | Non-toxic | Non-toxic | – | –
Cl.O=C1/C(=C/c2ccc([N+](=O)[O-])cc2)CN(C(=O)c2ccc(OCCN3CCOCC3)cc2)C/C1=C\c1ccc([N+](=O)[O-])cc1 | 5 | – | 100 | 6.25 | Non-toxic | Non-toxic | Non-toxic | – | –
